Laboratory results taken from ChEMBL document CHEMBL4706631, “Potent and Selective Mitogen-Activated Protein Kinase Kinase 1/2 (MEK1/2) Heterobifunctional Small-molecule Degraders” (J Med Chem, 2020).
Activity calls are given as the source filed them.

Legend:
NCI-H3122 [1] = assay: Antiproliferative activity against human NCI-H3122 cells at 0.014 to 3.33 uM incubated for 3 days by WST8 assay; format: functional, cell-based; conditions: dose 0.014-3.33 µM, time 3.0 day
How it was run: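 NCI-H3122 cells were exposed to serial compound dilutions for 3 days, with WST-8 live-cell readout. Each concentration was run in triplicate. Student's t-test per concentration versus DMSO.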

HT-29 [2] = assay: Inhibition of ERK phosphorylation in human HT-29 cells at 0.3 to 3 uM incubated for 24 hrs by Western blot analysis; format: cell-based; conditions: dose 0.3-3 µM
HT-29 [3] = assay: Effect on global proteome expression in human HT-29 cells at 0.1 uM incubated for 8 hrs by mass spectrometry analysis based global proteome analysis; format: functional, cell-based
How it was run: (§1)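 HT-29 cells were treated 8 h (0.1% DMSO vehicle) and then lysed in 8 M urea/100 mM Tris pH 8.0 with sonication. Proteins were reduced with 5 mM DTT, alkylated with 15 mM IAA and digested overnight with trypsin (1:100). Peptides were analysed on a 130 min nanoLC gradient by Q Exactive HF-X data-dependent MS (top-20 HCD). Run in duplicate.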

HT-29 [4] = assay: Inhibition of colony formation in human HT-29 cells at 10 to 100 nM incubated for 10 days by crystal violet staining based assay; format: functional, cell-based; conditions: dose 10-100 nM, time 10.0 day
How it was run: (§2)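 HT-29 clonogenic assay: cells were exposed to compounds for 10 days, then fixed and stained with crystal violet. Two independent experiments.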

SU-DHL-1 [5] = assay: Inhibition of ERK phosphorylation in human SU-DHL-1 cells at 0.3 to 3 uM and incubated for 24 hrs by Western blot analysis; format: cell-based; conditions: dose 0.3-3 µM
How it was run: (§3)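 H3122 and SU-DHL-1 cells were treated with compounds, and MEK1/2, pMEK and pERK were assessed by Western blot of lysates.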

NCI-H3122 [6] = assay: Inhibition of ERK phosphorylation in human NCI-H3122 cells at 0.3 to 3 uM and incubated for 24 hrs by Western blot analysis; format: cell-based; conditions: dose 0.3-3 µM; how it was run: as §3
HT-29 [7] = assay: Antiproliferative activity against human HT-29 cells incubated for 3 days by WST8 assay; format: functional; conditions: HT-29, 72 h, time 3 day
SK-MEL-28 [8] = assay: Antiproliferative activity against human SK-MEL-28 cells incubated for 3 days by WST8 assay; format: functional; conditions: SK-MEL-28, 72 h, time 3 day
HT-29 [9] = assay: Effect on global proteome expression in human HT-29 cells at 0.3 uM incubated for 8 hrs by mass spectrometry analysis based global proteome analysis; format: functional, cell-based; how it was run: as §1
HT-29 [10] = assay: Inhibition of colony formation in human HT-29 cells at 30 to 300 nM incubated for 10 days by crystal violet staining based assay; format: functional, cell-based; conditions: dose 30-300 nM, time 10.0 day; how it was run: as §2
SU-DHL-1 [11] = assay: Antiproliferative activity against human SU-DHL-1 cells incubated for 3 days by WST8 assay; format: functional; conditions: SU-DHL-1, 72 h, time 3 day
[12] = Toxicity in Swiss albino mouse assessed as induction of adverse events at 50 mg/kg, ip administered as single dose and measured up to 8 hrs; format: organism-based; conditions: in vivo
[13] = Toxicity in Swiss albino mouse assessed as effect on clinical signs at 50 mg/kg, ip administered as single dose and measured up to 8 hrs; format: organism-based; conditions: in vivo
[14] = Drug level in Swiss albino mouse plasma at 50 mg/kg, ip administered as single dose and measured up to 8 hrs by LC-MS/MS analysis; format: ADME, organism-based; conditions: in vivo
[15] = Toxicity in Swiss albino mouse assessed as drug tolerability at 50 mg/kg, ip administered as single dose and measured up to 8 hrs; format: organism-based; conditions: in vivo
HT-29 [16] = assay: Inhibition of ERK phosphorylation in human HT-29 cells incubated for 24 hrs by Western blot analysis; format: cell-based
SK-MEL-28 [17] = assay: Inhibition of ERK phosphorylation in human SK-MEL-28 cells at 0.0001 to 3 uM incubated for 24 hrs by Western blot analysis; format: cell-based; conditions: dose 0.0001-3 µM
HT-29 [18] = assay: Inhibition of ERK phosphorylation in human HT-29 cells pre-incubated with PD0325901 for 2 hrs followed by compound addition at 0.1 uM and further incubated for 8 hrs by Western blot analysis; format: cell-based
HT-29 [19] = assay: Inhibition of ERK phosphorylation in human HT-29 cells pre-incubated with VH032 for 2 hrs followed by compound addition at 0.1 uM and further incubated for 8 hrs by Western blot analysis; format: cell-based
HT-29 [20] = assay: Inhibition of ERK phosphorylation in human HT-29 cells pre-incubated with MG-132 for 2 hrs followed by compound addition at 0.1 uM and further incubated for 8 hrs by Western blot analysis; format: cell-based
HT-29 [21] = assay: Inhibition of ERK phosphorylation in human HT-29 cells pre-incubated with MLN4924 for 2 hrs followed by compound addition at 0.1 uM and further incubated for 8 hrs by Western blot analysis; format: cell-based
HT-29 [22] = assay: Inhibition of ERK phosphorylation in human HT-29 cells pre-incubated for 2 hrs followed by compound addition at 0.1 uM and further incubated for 8 hrs by Western blot analysis
HT-29 [23] = assay: Inhibition of ERK phosphorylation in human HT-29 cells pre-incubated with PD0325901 for 2 hrs followed by compound addition at 0.3 uM and further incubated for 8 hrs by Western blot analysis; format: cell-based
HT-29 [24] = assay: Inhibition of ERK phosphorylation in human HT-29 cells pre-incubated with POMA for 2 hrs followed by compound addition at 0.3 uM and further incubated for 8 hrs by Western blot analysis; format: cell-based
HT-29 [25] = assay: Inhibition of ERK phosphorylation in human HT-29 cells pre-incubated with MG132 for 2 hrs followed by compound addition at 0.3 uM and further incubated for 8 hrs by Western blot analysis; format: cell-based
HT-29 [26] = assay: Inhibition of ERK phosphorylation in human HT-29 cells pre-incubated with MLN4924 for 2 hrs followed by compound addition at 0.3 uM and further incubated for 8 hrs by Western blot analysis; format: cell-based
HT-29 [27] = assay: Inhibition of ERK phosphorylation in human HT-29 cells at 0.3 uM and further incubated for 8 hrs by Western blot analysis
HT-29 [28] = assay: Antiproliferative activity against human HT-29 cells at 0.00017 to 10 uM in presence of 100 nM PLX4032 incubated for 3 days by WST-8 assay; format: functional, cell-based; conditions: dose 0.00017-10 µM, time 3.0 day
How it was run: (§4)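 Cells grown in DMEM, RPMI-1640 or EMEM with 10% FBS and penicillin/streptomycin. They were exposed for 3 days to a dilution series of degrader combined with fixed PLX4032 (100 nM) or ZSTK474 (400 nM). Live-cell signal was read by WST-8. Triplicate points, mean ± SD of three independent experiments. Student's t-test per concentration versus DMSO.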

SK-MEL-28 [29] = assay: Antiproliferative activity against human SK-MEL-28 cells at 0.00017 to 10 uM in presence of 400 nM ZSTK474 incubated for 3 days by WST-8 assay; format: functional, cell-based; conditions: dose 0.00017-10 µM, time 3.0 day; how it was run: as §4
HT-29 [30] = assay: Antiproliferative activity against human HT-29 cells at 0.00017 to 10 uM in presence of 400 nM ZSTK474 incubated for 3 days by WST-8 assay; format: functional, cell-based; conditions: dose 0.00017-10 µM, time 3.0 day; how it was run: as §4
SK-MEL-28 [31] = assay: Antiproliferative activity against human SK-MEL-28 cells at 0.00017 to 10 uM in presence of 100 nM PLX4032 incubated for 3 days by WST-8 assay; format: functional, cell-based; conditions: dose 0.00017-10 µM, time 3.0 day; how it was run: as §4

Cc1ncsc1-c1ccc([C@H](C)NC(=O)[C@H]2C[C@H](O)CN2C(=O)[C@@H](NC(=O)CCCCCCCCCCCNCCCCONC(=O)c2ccc(F)c(F)c2Nc2ccc(I)cc2F)C(C)(C)C)cc1
inactive: Activity (NCI-H3122 [1]) | inhibition (HT-29 [2]) | Activity (HT-29 [3]) | inhibition (HT-29 [4]) | inhibition (SU-DHL-1 [5]) | inhibition (NCI-H3122 [6])

Cc1ncsc1-c1ccc([C@H](C)NC(=O)[C@@H]2C[C@@H](O)CN2C(=O)[C@@H](NC(=O)CCCCCCCCCCNCCCONC(=O)c2ccc(F)c(F)c2Nc2ccc(I)cc2F)C(C)(C)C)cc1
130 nM: GI50 (HT-29 [7])
83 nM: GI50 (SK-MEL-28 [8])

CN1C(=O)CCC(N2C(=O)c3ccc(NCCOCCOCCOCCOCCOCCNCCCONC(=O)c4ccc(F)c(F)c4Nc4ccc(I)cc4F)cc3C2=O)C1=O (stereo not drawn)
inactive: inhibition (HT-29 [2]) | Activity (HT-29 [9]) | inhibition (HT-29 [10])

Cc1ncsc1-c1ccc([C@H](C)NC(=O)[C@@H]2C[C@@H](O)CN2C(=O)[C@@H](NC(=O)COCCOCCOCCNC(=O)CCc2ccc(S(=O)(=O)Nc3cc(C)c(=O)n(C)c3Nc3ccc(I)cc3F)cc2)C(C)(C)C)cc1
2400 nM: GI50 (SU-DHL-1 [11])

Cc1ncsc1-c1ccc([C@H](C)NC(=O)[C@@H]2C[C@@H](O)CN2C(=O)[C@@H](NC(=O)CCCCCCCCCCN(C)CCCONC(=O)c2ccc(F)c(F)c2Nc2ccc(I)cc2F)C(C)(C)C)cc1
active: Activity (NCI-H3122 [1]) | inhibition (HT-29 [16]) Dose-dependent effect | inhibition (SK-MEL-28 [17]) | inhibition (HT-29 [18]) | inhibition (HT-29 [4]) | inhibition (SU-DHL-1 [5]) | inhibition (NCI-H3122 [6])
Active: Drug uptake [14]
Non-Toxic: Activity [12] | Activity [13] | Activity [15]
inactive: inhibition (HT-29 [19]) | inhibition (HT-29 [20]) | inhibition (HT-29 [21]) | inhibition (HT-29 [22])

O=C1CCC(N2C(=O)c3ccc(NCCOCCOCCOCCOCCOCCNCCCONC(=O)c4ccc(F)c(F)c4Nc4ccc(I)cc4F)cc3C2=O)C(=O)N1 (stereo not drawn)
active: inhibition (HT-29 [16]) Dose-dependent effect | inhibition (HT-29 [23]) | inhibition (HT-29 [10])
inactive: inhibition (HT-29 [24]) | inhibition (HT-29 [25]) | inhibition (HT-29 [26]) | inhibition (HT-29 [27])

Cc1ncsc1-c1ccc([C@H](C)NC(=O)[C@@H]2C[C@@H](O)CN2C(=O)[C@@H](NC(=O)CCCCCCCCCCCNCCCCONC(=O)c2ccc(F)c(F)c2Nc2ccc(I)cc2F)C(C)(C)C)cc1
Non-Toxic: Activity [12] | Activity [13] | Activity [15]
inactive: inhibition (HT-29 [19]) | inhibition (HT-29 [20]) | inhibition (HT-29 [21]) | inhibition (HT-29 [22])
active: Activity (NCI-H3122 [1]) | Activity (HT-29 [28]) | Activity (SK-MEL-28 [29]) | Activity (HT-29 [30]) | Activity (SK-MEL-28 [31]) | inhibition (HT-29 [16]) Dose-dependent effect | inhibition (SK-MEL-28 [17]) | inhibition (HT-29 [18]) | inhibition (HT-29 [4]) | inhibition (SU-DHL-1 [5]) | inhibition (NCI-H3122 [6])
Active: Drug uptake [14]
